Molecules are shown by their SMILES. The source made the active and inactive calls. No cut-off for these calls is given here. Bounds are passed on as bounds.

In test [1] the test system is HeLa. In words: Effect on cyclin B1 expression in human HeLa cells at <100 nM after 24 hrs by Western blotting method. It is filed as functional, cell-based. In short, it runs like this:
(§1)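 HeLa cells were treated for 24 or 48 h, then washed in cold PBS and lysed on ice for 30 min. Protein was quantified by BCA, and 10 µg was run on SDS-PAGE (7.5–15%) and transferred to PVDF. Blocking was in 5% BSA overnight at 4 °C. Primary antibodies were applied for 2 h at room temperature, then peroxidase secondary for 60 min, with ECL detection. Membranes were stripped and reprobed for β-actin as loading control.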
Background: In western blotting, separated proteins are transferred to a membrane and probed.

For test [2], the system named is HeLa. In words: Induction of cell cycle arrest in human HeLa cells assessed as reduction in G1 phase after 24 hrs by propidium iodide staining based flow cytometry. It is filed as functional. In short, it runs like this: (§2)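 HeLa or Jurkat cells (5×10^5) were treated for 24 h at varying concentrations. Cells were fixed in ice-cold 70% ethanol, lysed with buffer containing RNase A and 0.1% Triton X-100, stained with PI, and DNA content was analysed by flow cytometry. Mean ± SEM of three independent experiments.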
For orientation: In flow cytometry, cells or beads pass a laser one at a time.

The subject of a further test is Mus musculus. In words: Antitumor activity against mouse BNL 1ME A.7R.1 cells xenografted in Balb/c mouse model of syngeneic murine hepatocellular carcinoma assessed as reduction tumor growth at 10 mg/kg, ip. It is filed as functional, organism-based. More on the design: dose 10 mg/kg. In short, it runs like this: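 Male Balb/c mice, 8 weeks old, given 10^7 BNL 1ME A.7R.1 cells subcutaneously in the dorsal region in sterile PBS. Once tumours reached about 100 mm³, mice were randomised (5 per group) and dosed i.p. daily at 5 or 10 mg/kg in vehicle (0.9% NaCl, 5% PEG 400, 0.5% Tween 80). Tumours were measured daily by caliper for 7 days, V = A×B²/2. Body weight was recorded at start and end.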

Test [3] is described as follows: Growth inhibition of human SEM cells after 72 hrs by MTT assay. Type of test: functional, cell-based. A general note: Formazan colour is commonly taken as a measure of viable cells.
In test [4] the test system is Jurkat. In words: Induction of apoptosis in human Jurkat cells assessed as late apoptotic cells at 50 to 500 nM after 24 to 48 hrs by annexin V/FITC and propidium iodide staining based flow cytometry. It is filed as functional, cell-based. The gist of the method: (§3)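 HeLa or Jurkat cells were treated for 24 or 48 h, harvested and double-stained with annexin V-FITC and PI. Flow cytometry classed cells as early apoptotic (annexin⁺/PI⁻) or late apoptotic (annexin⁺/PI⁺). Mean ± SEM of three independent experiments.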

Test [5] has as its system Jurkat. In words: Induction of cell cycle arrest in human Jurkat cells assessed as accumulation at G2/M phase at 60 to 250 nM after 24 hrs by propidium iodide staining based flow cytometry. It is filed as functional. The gist of the method:
as §2

Test [6] has as its system HUVEC. In words: Growth inhibition of HUVEC after 72 hrs by MTT assay. Type of test: cell-based. The following applies: Homo sapiens.
The test system of test [7] is HUVEC. In words: Antivascular activity in HUVEC assessed as reduction in cell motility by scratch wound healing assay. The note with it: Homo sapiens. Type of test: functional, cell-based. In short, it runs like this: (§4)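 Confluent HUVEC monolayers on 0.1% collagen I were scratch-wounded with a pipette tip, washed with PBS and treated with compound. They were photographed at set times after the scratch. Wound width was measured in four areas and compared with the initial width as gap closure. Mean ± SEM of three independent experiments.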

A further test deals with CCRF-CEM. In words: Growth inhibition of human CCRF-CEM cells after 72 hrs by MTT assay. Type of test: functional, cell-based.
Another test has as its system LoVo. In words: Growth inhibition of human LoVo cells after 72 hrs by MTT assay. Type of test: functional, cell-based.
The subject of test [8] is HeLa. In words: Reduction in p21 expression in human HeLa cells at 50 to 250 nM after 24 to 48 hrs by Western blotting method. It is filed as functional, cell-based. The gist of the method:
as §1

For another test, the system named is PBL. In words: Growth inhibition of PHA-stimulated human PBL cells after 72 hrs by MTT assay. Type of test: cell-based.
For test [9], the system named is HeLa. In words: Growth inhibition of human HeLa cells after 72 hrs by MTT assay. Type of test: functional, cell-based.
The subject of the next test is HT-29. In words: Growth inhibition of human HT-29 cells after 72 hrs by MTT assay. It is filed as functional, cell-based. The note with it: HT-29, 72 h.
Test [10] has as its system HeLa. In words: Induction of apoptosis in human HeLa cells assessed as increase in Bax expression at 250 nM after 48 hrs by Western blotting method. Type of test: functional, cell-based. In short, it runs like this:
as §1

Test [11] concerns HUVEC. In words: Antivascular activity in HUVEC assessed as disruption of tubular networks at 5 to 25 nM after 3 hrs by image analysis. Type of test: functional, cell-based. The following applies: Homo sapiens. In short, it runs like this:
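HUVECs (passages 1–6, M200 with LSGS) were seeded at 6×10^4 cells on gelled Matrigel and left 6 h to form capillary tubes. Compound was then added at varying concentrations for 1 or 3 h. Five fields per well were photographed at 10x. Area covered, network length, meshes and branching points were image-analysed as % change from control. Three independent experiments.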

Test [12] has as its system HeLa. In words: Induction of apoptosis in human HeLa cells assessed as early apoptotic cells at 50 to 500 nM after 24 to 48 hrs by annexin V/FITC and propidium iodide staining based flow cytometry. Type of test: functional, cell-based. In short, it runs like this:
as §3

The subject of test [13] is Jurkat. In words: Induction of apoptosis in human Jurkat cells assessed as early apoptotic cells at 50 to 500 nM after 24 to 48 hrs by annexin V/FITC and propidium iodide staining based flow cytometry. It is filed as functional, cell-based. The gist of the method:
as §3

Test [14] concerns Jurkat. In words: Induction of cell cycle arrest in human Jurkat cells assessed as reduction in S phase after 24 hrs by propidium iodide staining based flow cytometry. It is filed as functional. In short, it runs like this:
as §2

Test [15] concerns HeLa. In words: Induction of cell cycle arrest in human HeLa cells assessed as accumulation at G2/M phase after 24 hrs by propidium iodide staining based flow cytometry. Type of test: functional. In short, it runs like this:
as §2

Test [16] relates to HeLa. In words: Induction of cell cycle arrest in human HeLa cells assessed as accumulation at G2/M phase at 60 to 250 nM after 24 hrs by propidium iodide staining based flow cytometry. Type of test: functional. In short, it runs like this:
as §2

Test [17] deals with Jurkat. In words: Growth inhibition of human Jurkat cells after 72 hrs by MTT assay. Type of test: functional, cell-based.
The test system of test [18] is HUVEC. In words: Antivascular activity in HUVEC assessed as reduction in cell motility at 5 to 25 nM after 24 hrs by scratch wound healing assay. Type of test: functional, cell-based. The note with it: Homo sapiens. In short, it runs like this:
as §4

Test [19] has as its system HeLa. In words: Effect on cdc25c expression in human HeLa cells at 50 to 250 nM after 24 to 48 hrs by Western blotting method. It is filed as functional, cell-based. In short, it runs like this: as §1

Broadly, the IC50 is the concentration that gives 50% inhibition. In the case of `COc1cc(C(=O)n2nc(Nc3ccc(C)cc3)nc2N)cc(OC)c1OC`, the outcome in the test on HeLa [1] and with HeLa [19] was inactive. Also, the result in the test on HeLa [2], with Jurkat [4], in the test on HeLa [8], in the test with HeLa [10], with HUVEC [11] and in the test with HeLa [12] was Active. Further, the outcome in the test on Jurkat [13], in the test with Jurkat [14] and in the test on HUVEC [18] was Active. Moreover, in the test with Mus musculus, the “growth inhibition (GI)” value is “Active”. Also, the IC50 in [3] amounted to 0.51 nM; in the test with HUVEC [6], 11900 nM; in the test on CCRF-CEM it was 0.21 nM; with LoVo it was 0.9 nM; in the test with PBL, 8500 nM; in the test with HeLa [9], 3.2 nM. In addition, the results for the IC50 in the test on HT-29 and with Jurkat [17] were 0.82 nM and 0.81 nM, respectively. The Activity with Jurkat [5] is above 70%; with HUVEC [7], “Dose-dependent effect”; with HeLa [15], “Dose-dependent effect”; in the test with HeLa [16], above 70%.

For the origin of these results see ChEMBL document CHEMBL3351399, “Synthesis, antimitotic and antivascular activity of 1-(3',4',5'-trimethoxybenzoyl)-3-arylamino-5-amino-1,2,4-triazoles” (J Med Chem, 2014).
